Data set [1] in a line: Tmax in Fischer rat at 10 mg/kg, po. The class given is ADME, organism-based. Also noted: dose 10 mg/kg, route oral. Particulars: in vivo. In outline: (§1)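 Fischer rats; amino acid dosed orally as diethyl ester hydrochloride salt, 30 mg/kg (one entry at 10 mg/kg), three rats per time point. Amino acid plasma levels measured: AUC 0 to infinity, Cmax as maximum observed concentration, Tmax as time at Cmax. %F is amino acid exposure after oral ester dosing relative to the amino acid given iv.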

The next data set deals with Glutamate receptor 2 (Homo sapiens, UniProt P42262). The data set is described as follows: Binding affinity to GluA2 receptor (unknown origin).
Data set [2] is described as follows: AUC (0 to infinity) in Fischer rat at 10 mg/kg, po. Also noted: time infinity, dose 10 mg/kg, route oral. Particulars: plasma. The class given is ADME, organism-based. The method in brief:
as §1

Data set [3] can be described thus: Oral bioavailability in Fischer rat at 10 mg/kg. The class given is ADME, organism-based. Particulars: in vivo. The method in brief:
as §1

Data set [4] can be described thus: Cmax in Fischer rat at 10 mg/kg, po. The following applies: in vivo. Details: dose 10 mg/kg, route oral. The class given is ADME, organism-based. In outline: as §1
For data set [5], the system named is Rattus norvegicus. The data set is described as follows: Neurotoxicity in po dosed rat assessed as sedative effect by rotorod test. The data set is classed as toxicity, organism-based. The following applies: in vivo. The method in brief: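 Rotorod test in rats for sedative or ataxic effects; amino acid given p.o. as diethyl ester hydrochloride salt at several doses, N = 8, vehicle controls N = 8; minimal effective dose (MED) reported.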
On the technique in general: Falling from the rotarod earlier than controls is read as motor impairment.

Data set [6] concerns Rattus norvegicus. The data set is described as follows: Antihyperalgesic activity against carrageenan-induced thermal hyperalgesia in po dosed rat. The following applies: read-out: MED. The data set is classed as functional. In outline: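 Rat carrageenan-induced thermal hyperalgesia; amino acid given p.o. as diethyl ester hydrochloride salt at several doses, N = 6 per group; vehicle controls N = 6. Reported as minimal effective dose (MED).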

Data set [7] can be described thus: Cmax in Fischer rat at 30 mg/kg, po. Particulars: in vivo. Also noted: dose 30 mg/kg, route oral. The data set is classed as ADME, organism-based. The method in brief:
as §1

Data set [8] has as its system Rattus norvegicus. The data set is described as follows: Analgesic activity in rat assessed as reversal of formalin-induced pain at 30 mg/kg, po. The class given is functional. In outline: (§2)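 Rat formalin pain model; amino acid given p.o. as diethyl ester hydrochloride salt at 30 mg/kg (one entry at 100 mg/kg), N = 8–9; vehicle controls N = 8–12. Read-out is % reversal of formalin-induced pain.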

Data set [9] can be described thus: Tmax in Fischer rat at 30 mg/kg, po. The data set is classed as ADME, organism-based. Also noted: dose 30 mg/kg, route oral. The following applies: in vivo. The method in brief: as §1
Data set [10] is described as follows: AUC (0 to infinity) in Fischer rat at 30 mg/kg, po. The class given is ADME, organism-based. Also noted: time infinity, dose 30 mg/kg, route oral. Particulars: plasma. In outline:
as §1

Data set [11] in a line: Oral bioavailability in Fischer rat at 30 mg/kg. The class given is ADME, organism-based. The following applies: in vivo. The method in brief:
as §1

Data set [12] deals with Glutamate receptor ionotropic, kainate 1 (Homo sapiens, UniProt P39086). The data set is described as follows: Binding affinity to GluK1 receptor (unknown origin).
Data set [13] has as its system Rattus norvegicus. The data set is described as follows: Analgesic activity in rat assessed as reversal of formalin-induced pain at 100 mg/kg, po. The class given is functional. The method in brief:
as §2

A word on the Tmax: it is the time at which the peak concentration occurs. The Ki is the equilibrium dissociation constant of an inhibitor or competing ligand from its target. Low readings indicate higher affinity, high ones lower affinity. A word on the AUC(0-inf): it is total exposure, with the tail of the curve extrapolated. Read a high AUC(0-inf) as more exposure. As usually defined, the bioavailability is the share of a dose that reaches the circulation, judged against a reference dose that is usually intravenous. A high value points to much systemic uptake. One may read the Cmax as the peak of the concentration-time curve.

Molecules are shown by their SMILES.

Glutamate receptor 2, sequence (P42262 whole entry): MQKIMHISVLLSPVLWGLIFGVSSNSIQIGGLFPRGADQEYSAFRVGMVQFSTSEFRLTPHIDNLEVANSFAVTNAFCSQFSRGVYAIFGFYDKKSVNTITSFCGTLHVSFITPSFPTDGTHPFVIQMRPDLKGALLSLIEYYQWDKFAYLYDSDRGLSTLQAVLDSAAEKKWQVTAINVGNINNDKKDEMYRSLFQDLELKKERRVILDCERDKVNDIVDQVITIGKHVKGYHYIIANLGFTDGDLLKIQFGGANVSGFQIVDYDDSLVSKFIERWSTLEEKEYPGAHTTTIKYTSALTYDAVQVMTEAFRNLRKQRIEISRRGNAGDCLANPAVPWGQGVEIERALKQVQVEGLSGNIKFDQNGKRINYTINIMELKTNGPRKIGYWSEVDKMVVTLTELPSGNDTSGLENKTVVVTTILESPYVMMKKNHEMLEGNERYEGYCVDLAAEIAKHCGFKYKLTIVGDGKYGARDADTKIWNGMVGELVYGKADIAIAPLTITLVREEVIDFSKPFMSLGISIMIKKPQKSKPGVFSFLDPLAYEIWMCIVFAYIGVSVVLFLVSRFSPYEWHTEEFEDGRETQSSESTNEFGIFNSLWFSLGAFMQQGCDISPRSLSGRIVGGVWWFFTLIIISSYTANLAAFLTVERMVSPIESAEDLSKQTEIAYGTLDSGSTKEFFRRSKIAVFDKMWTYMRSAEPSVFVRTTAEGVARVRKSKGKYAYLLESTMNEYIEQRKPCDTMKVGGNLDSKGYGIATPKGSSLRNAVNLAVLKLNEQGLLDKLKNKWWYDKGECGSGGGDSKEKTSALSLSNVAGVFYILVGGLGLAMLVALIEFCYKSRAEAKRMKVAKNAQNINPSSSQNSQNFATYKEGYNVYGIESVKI
Glutamate receptor ionotropic, kainate 1, sequence (P39086 whole entry): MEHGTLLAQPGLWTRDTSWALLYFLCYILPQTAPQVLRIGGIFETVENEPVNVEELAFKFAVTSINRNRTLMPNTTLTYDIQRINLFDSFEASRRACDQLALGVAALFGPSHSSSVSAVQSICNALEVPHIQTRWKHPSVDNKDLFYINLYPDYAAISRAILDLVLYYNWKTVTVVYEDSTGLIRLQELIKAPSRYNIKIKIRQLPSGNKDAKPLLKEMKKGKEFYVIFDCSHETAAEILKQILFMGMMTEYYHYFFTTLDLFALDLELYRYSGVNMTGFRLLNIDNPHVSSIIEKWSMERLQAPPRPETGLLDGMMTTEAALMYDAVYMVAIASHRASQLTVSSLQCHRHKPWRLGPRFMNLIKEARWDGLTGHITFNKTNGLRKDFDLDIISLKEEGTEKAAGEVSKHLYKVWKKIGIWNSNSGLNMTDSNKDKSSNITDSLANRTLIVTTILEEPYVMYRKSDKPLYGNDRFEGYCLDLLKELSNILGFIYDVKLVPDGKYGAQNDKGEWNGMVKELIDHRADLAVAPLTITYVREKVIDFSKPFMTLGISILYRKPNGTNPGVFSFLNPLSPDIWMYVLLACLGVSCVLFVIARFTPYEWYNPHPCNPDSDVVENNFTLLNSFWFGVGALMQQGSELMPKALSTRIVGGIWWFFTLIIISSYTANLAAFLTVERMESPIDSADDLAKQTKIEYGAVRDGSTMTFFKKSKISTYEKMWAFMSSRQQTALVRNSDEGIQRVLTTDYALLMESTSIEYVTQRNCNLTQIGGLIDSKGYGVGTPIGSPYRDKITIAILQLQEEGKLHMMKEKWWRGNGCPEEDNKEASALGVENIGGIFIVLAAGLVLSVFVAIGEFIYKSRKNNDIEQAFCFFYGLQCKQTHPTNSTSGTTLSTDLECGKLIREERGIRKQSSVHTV

In the case of `Cl.O=C(O)c1ccc(C[C@H]2CC[C@H]3CN[C@H](C(=O)O)C[C@H]3C2)cc1`, in [1], the Tmax stood at 60 min. Further, the affinity at Glutamate receptor 2, expressed as Ki, was 553 µM. The molecule further yielded an AUC(0-inf) in data set [2] of 1.51 µg·h/mL. In [3], this molecule displayed a bioavailability of 62.5%. Further, the peak level in [4] (Cmax) was 0.539 µg/mL.
With `CCOC(=O)c1ccccc1O[C@H]1CC[C@H]2CN[C@H](C(=O)OCC)C[C@H]2C1.Cl`, the MED in the data set with Rattus norvegicus [5] was > 30 mg/kg. In the data set with Rattus norvegicus [6], the minimal effective dose was found to be 10 mg/kg. Also, the Cmax in [7] stood at 9.21 µg/mL. The Activity in the data set with Rattus norvegicus [8] is 21.8%. Further, the time of peak concentration (Tmax) in data set [9] was found to be 30 min. The same molecule had an AUC(0-inf) in [10] of 24.7 µg·h/mL. For the same molecule, the bioavailability in data set [11] amounted to 75.3%.
`CCOC(=O)c1ccc(Cl)cc1O[C@H]1CC[C@H]2CN[C@H](C(=O)OCC)C[C@H]2C1.Cl`: in the data set on Rattus norvegicus [5], the MED is > 30 mg/kg. Also, the minimal effective dose in the data set with Rattus norvegicus [6] was > 10 mg/kg. In data set [7], this molecule registered a peak concentration (Cmax) of 6.45 µg/mL. In addition, the Activity in the data set on Rattus norvegicus [8] came out at 14.9%. Also, the Tmax in data set [9] turned out to be 30 min. The same molecule returned an AUC(0-inf) in [10] of 9.19 µg·h/mL. The molecule further came in with a bioavailability in [11] of 32.9%.
Consider `O=C(O)c1ccc(S[C@H]2CC[C@H]3CN[C@H](C(=O)O)C[C@H]3C2)cc1`, for which the Ki at Glutamate receptor 2 is 418 µM; in data set [12] it was 19 µM.
In the same order, the values of `O=C(O)c1ccccc1O[C@H]1CC[C@H]2CN[C@H](C(=O)O)C[C@H]2C1` are 70 µM and 2.3 µM.
As to `O=C(O)c1cccc(N[C@H]2CC[C@H]3CN[C@H](C(=O)O)C[C@H]3C2)c1`, the Ki at Glutamate receptor 2 was 238 µM; in data set [12], 8 µM.
In the same order, the values of `O=C(O)c1cc(Cl)ccc1O[C@H]1CC[C@H]2CN[C@H](C(=O)O)C[C@H]2C1` are 19 µM and 1.5 µM.
Taken in the same sequence, the figures for `O=C(O)c1c(F)cccc1O[C@H]1CC[C@H]2CN[C@H](C(=O)O)C[C@H]2C1` were 93 µM and 9.7 µM.
In the same order, the values of `O=C(O)c1ccc(-c2ccccc2)cc1O[C@H]1CC[C@H]2CN[C@H](C(=O)O)C[C@H]2C1` are 8.8 µM and 0.5 µM.
On to `O=C(O)c1ccccc1C[C@H]1CC[C@H]2CN[C@H](C(=O)O)C[C@H]2C1`, for which the inhibitory constant (Ki) was determined as 29600 µM on Glutamate receptor 2 and 67 µM in data set [12].
Consider `Cc1ccc(C(=O)O)c(O[C@H]2CC[C@H]3CN[C@H](C(=O)O)C[C@H]3C2)c1`, for which the Ki was 89 µM at Glutamate receptor 2 and 5.9 µM in data set [12].
With `COc1ccc(C(=O)O)c(O[C@H]2CC[C@H]3CN[C@H](C(=O)O)C[C@H]3C2)c1`, the inhibition constant (Ki) came out at 111 µM on Glutamate receptor 2 and 6.2 µM in [12].
In turn, `O=C(O)c1ccc(N[C@H]2CC[C@H]3CN[C@H](C(=O)O)C[C@H]3C2)cc1` displayed an inhibition constant Ki at Glutamate receptor 2 of 1420 µM.
In the case of `O=C(O)c1ccc(Cl)cc1S[C@H]1CC[C@H]2CN[C@H](C(=O)O)C[C@H]2C1`, the Ki on Glutamate receptor 2 turned out to be 22 µM; in [12] it was 1.3 µM.
For the molecule `O=C(O)c1cc(Cl)ccc1S[C@H]1CC[C@H]2CN[C@H](C(=O)O)C[C@H]2C1`, the Ki was 42 µM on Glutamate receptor 2 and 3.7 µM in [12].
At Glutamate receptor 2, `O=C(O)c1cccc(S[C@H]2CC[C@H]3CN[C@H](C(=O)O)C[C@H]3C2)c1` had a Ki of 9 µM.
Turning to `O=C(O)c1cc(Cl)ccc1N[C@H]1CC[C@H]2CN[C@H](C(=O)O)C[C@H]2C1`, the Ki at Glutamate receptor 2 is 3.3 µM; in [12], 3.6 µM.
Turning to `Cc1ccc(O[C@H]2CC[C@H]3CN[C@H](C(=O)O)C[C@H]3C2)c(C(=O)O)c1`, the Ki was determined as 107 µM on Glutamate receptor 2 and 9.9 µM in [12].
Regarding `COc1ccc(O[C@H]2CC[C@H]3CN[C@H](C(=O)O)C[C@H]3C2)c(C(=O)O)c1`, the inhibition constant (Ki) on Glutamate receptor 2 was determined as 87 µM; in [12], 19 µM.
Taken in the same sequence, the figures for `Cc1cccc(C(=O)O)c1O[C@H]1CC[C@H]2CN[C@H](C(=O)O)C[C@H]2C1` were 818 µM and 228 µM.
On to `CCOC(=O)c1ccccc1S[C@H]1CC[C@H]2CN[C@H](C(=O)OCC)C[C@H]2C1.Cl`, for which the MED with Rattus norvegicus [5] is > 100 mg/kg. The minimal effective dose in the data set on Rattus norvegicus [6] came to 10 mg/kg. The molecule further showed a Cmax in [7] of 2.98 µg/mL. Further, in data set [9], the Tmax stood at 30 min. In the data set on Rattus norvegicus [13], the Activity was 49.4%. For the same molecule, the AUC(0-inf) in [10] stood at 7.53 µg·h/mL. In [11], this molecule returned a bioavailability of 38.8%.
On to `O=C(O)c1cccc(C[C@H]2CC[C@H]3CN[C@H](C(=O)O)C[C@H]3C2)c1`, for which the inhibition constant Ki on Glutamate receptor 2 amounted to 149 µM; in data set [12], 16 µM.
Taken in the same sequence, the figures for `O=C(O)c1cc(-c2ccccc2)ccc1O[C@H]1CC[C@H]2CN[C@H](C(=O)O)C[C@H]2C1` were 172 µM and 11 µM.
In turn, `O=C(O)c1ccccc1N[C@H]1CC[C@H]2CN[C@H](C(=O)O)C[C@H]2C1` registered a Ki at Glutamate receptor 2 of 77 µM.
`O=C(O)c1cccc(O[C@H]2CC[C@H]3CN[C@H](C(=O)O)C[C@H]3C2)c1`: the Ki at Glutamate receptor 2 turned out to be 44 µM; in data set [12], 6 µM.
For `O=C(O)c1cccc(Cl)c1O[C@H]1CC[C@H]2CN[C@H](C(=O)O)C[C@H]2C1`, the values for the Ki (on Glutamate receptor 2; in data set [12]) were 1470 µM and 316 µM, respectively.
In the same order, the values of `O=C(O)c1ccc(Cl)cc1O[C@H]1CC[C@H]2CN[C@H](C(=O)O)C[C@H]2C1` are 151 µM and 2.1 µM.
For `O=C(O)c1ccc(O[C@H]2CC[C@H]3CN[C@H](C(=O)O)C[C@H]3C2)cc1`, the inhibitory constant (Ki) at Glutamate receptor 2 was 913 µM; in [12], 267 µM.
For the molecule `CCOC(=O)c1ccc(C[C@H]2CC[C@H]3CN[C@H](C(=O)OCC)C[C@H]3C2)cc1.Cl`, the MED in the data set with Rattus norvegicus [5] was > 30 mg/kg. Further, the minimal effective dose with Rattus norvegicus [6] is 10 mg/kg. Further, the Activity in the data set on Rattus norvegicus [8] is 13.4%.
Consider `O=C(O)c1ccccc1S[C@H]1CC[C@H]2CN[C@H](C(=O)O)C[C@H]2C1`, for which the Ki at Glutamate receptor 2 turned out to be 15 µM; in [12] it was 0.8 µM.
For `CCOC(=O)c1ccc(-c2ccccc2)cc1O[C@H]1CC[C@H]2CN[C@H](C(=O)OCC)C[C@H]2C1.Cl`, the highest level in [7] (Cmax) was 2.69 µg/mL. Also, in [9], the Tmax worked out at 60 min. In data set [10], this molecule returned an AUC(0-inf) of 7.23 µg·h/mL. Also, in data set [11], the bioavailability came to 22.2%.

The record behind these values is ChEMBL document CHEMBL2440037, “GluK1 antagonists from 6-(carboxy)phenyl decahydroisoquinoline derivatives. SAR and evaluation of a prodrug strategy for oral efficacy in pain models” (Bioorg Med Chem Lett, 2013).
